From the array DNA melting data of Ke et al. (doi:10.1101/2024.01.08.574731)

Columns and labels:
[1] = melting temperature; fluorescence melt of hairpins on a sequencing array, two-state fit, raised by 9.35 °C to match UV melts; conditions: sodium 0.088 M
Procedure, shortened: (§1)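 On a sequenced MiSeq flow cell, library hairpins with annealed Cy3 and quencher oligos were imaged for Cy3 fluorescence in 2.5 °C steps up to 60 °C, in 50 mM Na-HEPES pH 8.0, 25 mM NaCl. Normalisation used pre-quench Cy3 and control constructs. Bootstrapped two-state fits gave melting temperature and folding enthalpy, combined by inverse variance across four replicates and with fitted temperatures raised by 9.35 °C to match UV melts.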

[2] = folding enthalpy; higher = less favourable; fluorescence melt of hairpins on a sequencing array, two-state fit; conditions: sodium 0.088 M
Procedure, shortened: as §1

Sequence | Tm [1] | folding enthalpy [2]
GCTCATGGAAACATGGGC ((.((((....)))).)) | 53 °C | -34.2 kcal/mol
GCACGCGAAAGCGATGC ((((((....))).))) | 65.2 °C | -21.3 kcal/mol
GATCTTATTCAAGATC ((((((....)))))) | 43.5 °C | -31.7 kcal/mol
GATCCACACTGGATC ((((((...)))))) | 50.7 °C | -33.2 kcal/mol
GATCGTGGAACGATC ((((((...)))))) | 66.8 °C | -35.7 kcal/mol
GCTATGCGAAAGCAATGC ((..(((....)))..)) | 47.7 °C | -16.5 kcal/mol
GCATGTGAAAACATGC ((((((....)))))) | 64 °C | -38.3 kcal/mol
GGGTTTGGAAACGAACTC (.(((.(....).))).) | 32.4 °C | -24 kcal/mol
GTCGCACGAAAGTGTGAC (((.(((....))).))) | 67.4 °C | -42.4 kcal/mol
GATATGCGAAAGCAAATC (((.(((....))).))) | 40.1 °C | -24.3 kcal/mol
GCGTTCACACGC ((((....)))) | 52.8 °C | -22.6 kcal/mol
GACTAAGCGAAAGCTGTC (((..(((....)))))) | 45 °C | -15 kcal/mol
GCGTAACACGC ((((...)))) | 55.7 °C | -20.9 kcal/mol
GATCGCTCTCGCGATC ((((((....)))))) | 67.6 °C | -34.2 kcal/mol
GATCGGTTGCCCGATC ((((((....)))))) | 57.2 °C | -32.5 kcal/mol
GTGGGAGGAAACTCCCAC (((((((....))))))) | 67.2 °C | -32.1 kcal/mol
GCACATGGAAACATGTGC (((((((....))))))) | 67.4 °C | -43.4 kcal/mol
GCCCCCGAAAGGGGAGGC ((((((....)))..))) | 59.9 °C | -13.8 kcal/mol
GCGAAATCGAAAGATCGC (((..(((....)))))) | 47.5 °C | -28.1 kcal/mol
GCAAAGTCGAAAGACTGC (((..(((....)))))) | 47.8 °C | -19.5 kcal/mol

Sequence | Tm [1] | folding enthalpy [2]
GTGGGCGGAAACGTCCGC (.((.((....)).)).) | 54.3 °C | -25.4 kcal/mol
GTTGTACGAAAGTAAAAC (((.(((....))).))) | 38.8 °C | -26.7 kcal/mol
GAACGCCGAAAGGCTTC (((.(((....)))))) | 44.1 °C | -14.1 kcal/mol
GATCAGAGGACTGATC ((((((....)))))) | 46.9 °C | -32.8 kcal/mol
GTAAACGAAAGTTGTAC ((((((....))).))) | 31.2 °C | -13.7 kcal/mol
GCGAGGGCTCGC ((((....)))) | 51 °C | -25.5 kcal/mol
GCCGTGCGAAAGCATCGC ((..(((....)))..)) | 50.2 °C | -11.1 kcal/mol
GTGCGTGGAAACGCGCAC (((((.(....).))))) | 65.6 °C | -23.7 kcal/mol
GTAAAGCGAAAGCTCTAC (((.(((....))).))) | 35 °C | -14.5 kcal/mol
GCATCGCGAAAGCTGTGC (((..((....))..))) | 45.8 °C | -21.1 kcal/mol
GATCGTACAGACGATC ((((((....)))))) | 52.5 °C | -54.1 kcal/mol
GATCAAACGTTTGATC ((((((....)))))) | 51 °C | -41.4 kcal/mol
GTAGAGGGAAACCTTTAC (((.(((....))).))) | 31 °C | -28.7 kcal/mol
GGTGGAGGAAACTCCACC (((((((....))))))) | 67.5 °C | -38.6 kcal/mol
CGCCAGAAATGGCG (((((....))))) | 66.4 °C | -31.5 kcal/mol
GGAATGGGAAACTATTCC (((((.(....).))))) | 42.3 °C | -25.9 kcal/mol
GATCTACCGTTAGATC ((((((....)))))) | 37.8 °C | -30.5 kcal/mol
GCCGAGGGAAACCCCGGC ((((.((....)).)))) | 59.9 °C | -40.2 kcal/mol
GATCTCTTATGAGATC ((((((....)))))) | 54.1 °C | -43.4 kcal/mol
